The values that follow come from ChEMBL document CHEMBL3580634, “Discovery of a high affinity and selective pyridine analog as a potential positron emission tomography imaging agent for cannabinoid type 2 receptor” (J Med Chem, 2015).

Some results are limits rather than exact numbers.

Series [1] concerns Spleen. Briefly: Biodistribution in mouse spleen at 0.2 nM incubated for 15 mins by autoradiography. In kind it is ADME. Conditions: 0.25 h, 0.0002 µM; call rule not given here. In outline: (§1)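 Mouse or rat spleen cryosections (20 μm) were thawed on ice and preconditioned in 50 mM Tris/HCl, 5% BSA, pH 7.4, then incubated 15 min at rt with 0.2 nM radioligand, alone or with 5 μM blocker. Washed in Tris/HCl with 1% BSA and 5% EtOH (2 × 2 min) and water on ice, then exposed 30 min to phosphor imager plates.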

Series [2] in a line: Lipophilicity, log D of the compound in n-octanol/phosphate buffer pH 7.4 by shake flask method. It is filed as physicochemical.
The nature of series [3]: Biodistribution in Wistar rat plasma assessed as intact parent tracer level at 48 MBq, iv measured after 20 mins by radio-TLC method. Conditions: read-out: Drug uptake. In kind it is ADME, organism-based. In outline:
(§2)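 After iv tracer, rat plasma was taken at 5, 10 and 20 min. Urine and brain were collected at 20 min sacrifice. Plasma was separated at 5000g, 5 min, 4 °C. Proteins in plasma, urine and PBS brain homogenate were precipitated with cold acetonitrile and centrifuged. Supernatants were run by radio-TLC in hexane/EtOAc (1:1), reported as % of total activity.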

In series [4] the test system is Spleen. Briefly: Biodistribution in rat spleen at 0.2 nM incubated for 15 mins by autoradiography. It is filed as ADME. Particulars: 0.25 h, 0.0002 µM. In outline: as §1
Series [5] in a line: Stability in rat plasma assessed as intact compound remaining at 4 MBq at 37 degC incubated for 5 to 20 mins by radio-TLC method. In kind it is ADME, cell-free. Particulars: read-out: Stability. Summed up:
(§3)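 Mouse, rat or human plasma was incubated with formulated radiotracer (4 MBq) at 37 °C with shaking. Aliquots taken at 5, 10, 15 and 20 min were quenched with ice-cold acetonitrile and centrifuged. Supernatant was analysed by radio-TLC in hexane/EtOAc (1:1).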

Series [6] concerns Spleen. Description: Biodistribution in Wistar rat spleen at 6 to 10 MBq, iv treated with 1.5 mg/kg CB2 ligand GW405833 injected 1 mins after compound dosing by gamma counting method. It is filed as ADME, organism-based. Conditions: in vivo.
Series [7] has as its target T1, Cannabinoid receptor 2 (Homo sapiens, UniProt P34972). Description: Displacement of [3H]CP-55,940 from human CB2 receptor expressed in CHO cell membranes. In outline: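 Membranes from CHO cells expressing human or murine CB2 were incubated with [3H]CP-55,940 in 50 mM Tris, 5 mM MgCl2, 2.5 mM EGTA, 0.1% fatty-acid-free BSA, pH 7.4, 1 h at 30 °C with shaking. Reaction stopped by filtration through PEI-coated GF/B. Ki from nonlinear regression using saturation-derived Kd. Ten concentrations in triplicate.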

Series [8] relates to Plasma. Description: Stability in human plasma assessed as compound degradation at 4 MBq at 37 degC […] by radio-TLC method. In kind it is ADME, cell-free. Particulars: 40 min.
Series [9] can be described thus: Drug metabolism in Wistar rat urine assessed as hydrophilic radio-metabolites level at 48 MBq, iv measured after 5 to 20 mins by radio-TLC method. It is filed as ADME, organism-based. Particulars: in vivo. Summed up:
as §2

Series [10] deals with Small intestine. Description: Biodistribution in Wistar rat small intestine at 6 to 10 MBq, iv measured after 15 mins by gamma counting method. Conditions: in vivo, 0.25 h. In kind it is ADME, organism-based. In outline:
(§4)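 Male Wistar rats (5 weeks old) received 6–10 MBq (0.03–0.05 nmol) tracer via tail vein. For blocking, 1.5 mg/kg blocker was given iv shortly before the tracer (n = 3). Rats were decapitated under isoflurane at 15 min pi. Organs were weighed and gamma-counted, expressed as normalized %ID/g tissue (per 1 kg body weight). One baseline animal was excluded for paravenous injection.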

Series [11] deals with Spleen. Briefly: Biodistribution in Wistar rat spleen at 11 to 18 MBq, iv measured during first 10 mins by PET/CT imaging method. In kind it is ADME, organism-based. Particulars: in vivo. In outline: (§5)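 Isoflurane-anaesthetized male Wistar rats received 11–18 MBq (0.06–0.09 nmol) tracer via tail vein. Dynamic PET ran 60 min from injection, then CT. For displacement, 1.5 mg/kg blocker was given iv 10 min after tracer; 2 rats per condition. Temperature held at 37 °C. Reconstruction by 2D-OSEM without attenuation correction. Uptake given as SUV.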

A short description of series [12]: Lipophilicity, log D of the radio-labeled compound in n-octanol/phosphate buffer pH 7.4 by shake flask method. It is filed as physicochemical. Summed up: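 Formulated radiotracer (8 MBq) was added to n-octanol and phosphate buffer pH 7.4, each presaturated with the other, shaken 15 min and centrifuged 5000g 5 min. Radioactivity in both phases was gamma-counted and D taken as their ratio; n = 5.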

Series [13] in a line: Biodistribution in Wistar rat plasma assessed as intact parent tracer level at 48 MBq, iv measured after 10 mins by radio-TLC method. Conditions: read-out: Drug uptake. It is filed as ADME, organism-based. Summed up:
as §2

The test system of series [14] is Liver. Briefly: Biodistribution in Wistar rat liver at 6 to 10 MBq, iv measured after 15 mins by gamma counting method. It is filed as ADME, organism-based. Conditions: in vivo, 0.25 h. Summed up: as §4
The test system of series [15] is Brain. Briefly: Biodistribution in brain of mouse model of LPS-induced neuroinflammation at 10 to 27 MBq, iv treated with 10 mg/kg LPS 5 days before PET scan by PET imaging method. It is filed as ADME, organism-based. Particulars: in vivo, 120 h. In outline: (§6)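 Male CD-1 mice got 10 mg/kg LPS (E. coli O111:B4) or saline ip 5 days before PET. Under isoflurane, 10–27 MBq tracer was injected via tail vein, with 60 min PET then CT. For blocking, 2.0 mg/kg blocker or vehicle was given sc 30 min before tracer. Whole-brain ROI was taken on an MRI T2 template, expressed as SUV; n = 2 per condition.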

Series [16] deals with Brain. Description: Biodistribution in Wistar rat brain at 48 MBq, iv measured after 20 mins by radio-TLC method. In kind it is ADME, organism-based. Particulars: in vivo.
Series [17] is described as follows: Stability in mouse plasma assessed as intact compound remaining at 4 MBq at 37 degC incubated for 5 to 20 mins by radio-TLC method. It is filed as ADME, cell-free. Particulars: read-out: Stability. Summed up:
as §3

The test system of series [18] is Spleen. Briefly: Biodistribution in mouse spleen at 0.2 nM incubated for 15 mins in presence of 5 uM CB2 ligand GW405833 by autoradiography. It is filed as ADME. Particulars: 0.25 h, 0.0002 µM. Summed up: as §1
The subject of series [19] is Spleen. Briefly: Biodistribution in rat spleen at 0.2 nM incubated for 15 mins in presence of 5 uM CB2 ligand GW405833 by autoradiography. In kind it is ADME. Particulars: 0.25 h, 0.0002 µM. Summed up: as §1
In series [20] the test system is Spleen. Description: Biodistribution in Wistar rat spleen at 11 to 18 MBq, iv treated with 1.5 mg/kg CB2 ligand GW405833 injected 10 mins after compound dosing by PET/CT imaging method. It is filed as ADME, organism-based. Conditions: in vivo. In outline:
as §5

Series [21] has as its system Spleen. Briefly: Biodistribution in Wistar rat spleen at 11 to 18 MBq, iv measured after 10 mins by PET/CT imaging method. In kind it is ADME, organism-based. Conditions: in vivo. In outline:
as §5

For series [22], the system named is Brain. Description: Biodistribution in brain of mouse model of LPS-induced neuroinflammation at 10 to 27 MBq, iv treated with 2 mg/kg CB2 ligand GW405833 injected 30 mins before PECT acquisition by PET imaging method. It is filed as ADME, organism-based. Particulars: in vivo, 0.5 h. Summed up: as §6
Series [23] concerns Spleen. Description: Biodistribution in Wistar rat spleen at 11 to 18 MBq, iv treated with 1.5 mg/kg CB2 ligand GW405833 injected 10 mins after compound dosing and measured 15 mins after GW405833 dosing by PET/CT imaging method. Particulars: in vivo, 0.25 h. It is filed as ADME, organism-based. Summed up:
as §5

The subject of series [24] is Brain. Description: Biodistribution in Wistar rat brain at 6 to 10 MBq, iv measured after 15 mins by gamma counting method. It is filed as ADME, organism-based. Conditions: in vivo, 0.25 h. Summed up:
as §4

Series [25] can be described thus: Biodistribution in Wistar rat plasma assessed as intact parent tracer level at 48 MBq, iv measured after 5 mins by radio-TLC method. In kind it is ADME, organism-based. Conditions: read-out: Drug uptake. Summed up: as §2
Series [26] can be described thus: Ratio of drug level in brain to plasma in ip dosed rat. In kind it is ADME, organism-based. Conditions: read-out: BPR.
Series [27] is described as follows: Drug level in brain of ip dosed rat after 1 hr. In kind it is ADME, organism-based. Particulars: read-out: Drug uptake.
For series [28], the target named is T1, Cannabinoid receptor 2. Description: Binding affinity to human CB2 receptor. Summed up:
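Competition binding with [³H]CP-55,940 on membranes from CHO cells expressing human CB2. Buffer: 50 mM Tris, 5 mM MgCl₂, 2.5 mM EGTA, 0.1% fatty-acid-free BSA, pH 7.4. Incubated 1 h at 30 °C with shaking, then rapid filtration through 0.5% polyethylenimine-coated filters. Ki from nonlinear regression, using Kd from saturation experiments. Single experiment, triplicates, 10 concentrations.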

T1 sequence (P34972 whole entry): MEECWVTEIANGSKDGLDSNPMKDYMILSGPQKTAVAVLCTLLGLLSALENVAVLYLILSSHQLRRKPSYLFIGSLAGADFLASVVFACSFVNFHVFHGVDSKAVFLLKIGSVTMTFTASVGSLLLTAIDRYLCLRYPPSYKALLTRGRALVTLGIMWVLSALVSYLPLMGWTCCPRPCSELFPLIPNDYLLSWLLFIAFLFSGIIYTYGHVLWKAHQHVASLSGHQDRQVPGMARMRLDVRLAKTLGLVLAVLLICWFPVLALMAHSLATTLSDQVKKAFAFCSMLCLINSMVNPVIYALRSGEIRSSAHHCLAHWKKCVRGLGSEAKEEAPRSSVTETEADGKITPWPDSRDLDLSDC

For the compound `CCOC(=O)C(CC)(CC)NC(=O)c1ccc(N2CC(O[11CH3])C2)c(OCC2CC2)n1`, the Drug uptake entry is given as “Active” in [1]; “Active” in series [4]; “Not Active” in [6]; “Active” in series [10]; “Active” in series [11]; “Active” in series [14]. Also, the Drug uptake result is recorded as “Active” in series [15]; “Not Active” in series [16]; “Not Active” in [18]; “Not Active” in series [19]; “Not Active” in [20]; “Not Active” in series [21]. Also, the Drug uptake entry in [22], in [23] and in series [24] was “Not Active” in each case. Also, the logD in [2] and in [12] was 1.94 in each case. The remaining at 20 min in series [3] amounted to 21%. The figures for the remaining at 4 MBq in series [5] and in [17] were 86% and 84%, respectively. The affinity in [7], expressed as Ki, was 2.5 nM. In series [8], the Stability result was “Stable”. In [9], the Drug metabolism result is “metabolite_detected”. For the same compound, in series [13], the remaining at 10 min was determined as 37%. The remaining at 5 min in [25] turned out to be 51%.
On to `COc1ccc2c(c1)c(CCN1CCOCC1)c(C)n2C(=O)c1cccc(Cl)c1Cl`, for which the Kp in series [26] was 5. The concentration at 1 h in series [27] is over 100 nM. The compound also displayed a Ki in series [28] of 3.9 nM.
